Data from PMC11541586 (Communications Biology, 2024).

Legend:
human LPA1 = human LPA1 (Homo sapiens, UniProt Q92633); assay: NanoBiT-G-protein dissociation assay; format: cell-based
Summary of the method: (§1)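 Human LPA1 (N-terminal FLAG-tagged, wild type or point mutant) is co-transfected into HEK293T cells with LgBiT-Gαi1, untagged Gβ1 and SmBiT-Gγ2 C68S. After 1 d, cells are resuspended in HBSS with 0.01% fatty-acid-free BSA and loaded with coelenterazine for 2 h.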

human LPA1 W210A mutant = human LPA1 W210A mutant (Homo sapiens, UniProt Q92633, W210A); assay: NanoBiT-G-protein dissociation assay, LPA1 W210A mutant; format: cell-based
Chain of human LPA1 W210A mutant (Q92633 whole entry W210A): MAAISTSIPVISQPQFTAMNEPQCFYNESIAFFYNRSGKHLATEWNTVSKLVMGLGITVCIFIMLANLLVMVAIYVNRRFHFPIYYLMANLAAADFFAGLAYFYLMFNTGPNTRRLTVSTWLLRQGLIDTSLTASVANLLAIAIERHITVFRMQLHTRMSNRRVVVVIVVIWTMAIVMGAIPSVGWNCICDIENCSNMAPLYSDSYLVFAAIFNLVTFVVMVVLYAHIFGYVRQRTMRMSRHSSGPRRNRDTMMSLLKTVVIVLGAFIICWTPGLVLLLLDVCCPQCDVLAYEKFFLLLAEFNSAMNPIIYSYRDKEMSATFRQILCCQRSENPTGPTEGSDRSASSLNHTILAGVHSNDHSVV
Summary of the method: as §1

human LPA1 W271F mutant = human LPA1 W271F mutant (Homo sapiens, UniProt Q92633, W271F); assay: NanoBiT-G-protein dissociation assay, LPA1 W271F mutant; format: cell-based
Chain of human LPA1 W271F mutant (Q92633 whole entry W271F): as the sequence (Q92633 whole entry W210A) above, with A210W, W271F counted along it
Summary of the method: as §1

human LPA1 L278A mutant = human LPA1 L278A mutant (Homo sapiens, UniProt Q92633, L278A); assay: NanoBiT-G-protein dissociation assay, LPA1 L278A mutant; format: cell-based
Chain of human LPA1 L278A mutant (Q92633 whole entry L278A): as the sequence (Q92633 whole entry W210A) above, with A210W, L278A counted along it
Summary of the method: as §1

CNRs = assay: NanoBiT-G-protein dissociation assay for CNRs; format: cell-based, human
FFAR4 = target: T1, FFAR4 (Homo sapiens, UniProt Q5NUL3); assay: NanoBiT-G-protein dissociation assay for FFAR4; format: cell-based; details: FFAR4 (b17 prints FFARs)
T1 sequence (Q5NUL3 1-361): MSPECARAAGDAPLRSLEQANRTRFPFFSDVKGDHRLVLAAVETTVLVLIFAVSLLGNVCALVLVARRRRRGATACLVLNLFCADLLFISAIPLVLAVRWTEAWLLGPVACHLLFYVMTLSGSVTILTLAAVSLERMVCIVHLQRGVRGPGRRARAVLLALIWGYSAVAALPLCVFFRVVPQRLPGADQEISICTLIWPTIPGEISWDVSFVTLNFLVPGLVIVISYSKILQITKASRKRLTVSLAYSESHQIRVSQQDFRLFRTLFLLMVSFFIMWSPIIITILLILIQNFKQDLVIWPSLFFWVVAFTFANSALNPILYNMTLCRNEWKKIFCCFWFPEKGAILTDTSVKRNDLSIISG

Chain of human LPA1 (Q92633 whole entry): as the sequence (Q92633 whole entry W210A) above, with A210W counted along it

## CCc1oc2c([C@H](CO)N(CC)CC)cccc2c1C [CpY, (2R)-2-(diethylamino)-2-(2-ethyl-3-methyl-benzofuran-7-yl)ethanol]
Human LPA1; EC50, WT LPA1
  EC50: 0.95 nM
Human LPA1; compared with LPA
  Emax relative to LPA: 1.5 fold
  agonistic activity (EC50) relative to LPA: 20 fold
Human LPA1 W210A mutant
  response of mutant compared with wild type: responsive
Human LPA1 W271F mutant
  response of mutant compared with wild type: reduction in response
Human LPA1 L278A mutant
  response of mutant compared with wild type: reduced the activity
CNRs
  effect on receptor: no activity
FFAR4
  effect on receptor: no activity
